In ChEMBL document CHEMBL1149831, “Synthesis of 2-aryl-4-(benzimidazol-2-yl)-1,2-dihydro[1,2,4]triazino-[4,5-a]benzimidazol-1-one derivatives with preferential cytotoxicity against carcinoma cell lines” (Eur J Med Chem, 2008):

Assays:
Format in all cases: functional, cell-based
[1] = system: HCT-116; assay: Cytotoxicity against human HCT116 cells expressing wild type p53 after 72 hrs by MTT assay; conditions: HCT-116, 72 h
Summary of the method: (§1)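 Cells grown in DMEM/RPMI 1640 with 5 g/L glucose, 2 mM glutamine, penicillin/streptomycin, 10% fetal calf serum and NaHCO3. Seeded in 96-well plates and left 24 h at 37 °C, 5% CO2 before compound addition. Exposure then ran 72 h, each concentration in duplicate. MTT added for 1-4 h and formazan dissolved overnight in 10% aq. SDS (pH 5.5). OD read at 540 nm, with IC50 taken from dose-response curves.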

[2] = system: A549; assay: Cytotoxicity against human A549 cells after 72 hrs by MTT assay; conditions: A549, 72 h; summary of the method: as §1
[3] = system: CCRF-CEM; assay: Cytotoxicity against human CEM cells after 72 hrs by MTT assay; summary of the method: as §1
[4] = system: MCF7; assay: Cytotoxicity against human MCF7 cells after 72 hrs by MTT assay; conditions: MCF7, 72 h; summary of the method: as §1
[5] = system: K562; assay: Cytotoxicity against human K562 cells after 72 hrs by MTT assay; conditions: K562, 72 h; summary of the method: as §1
[6] = system: HCT-116; assay: Cytotoxicity against human HCT116 cells expressing mutant p53 after 72 hrs by MTT assay; conditions: HCT-116, 72 h; summary of the method: as §1
[7] = system: U-118-MG; assay: Cytotoxicity against human U118Mg cells after 72 hrs by MTT assay; summary of the method: as §1
[8] = system: HT-29; assay: Cytotoxicity against human HT29 cells after 72 hrs by MTT assay; conditions: HT-29, 72 h; summary of the method: as §1
[9] = system: PC-3; assay: Cytotoxicity against human PC3 cells after 72 hrs by MTT assay; conditions: PC-3, 72 h; summary of the method: as §1
[10] = system: CCRF-CEM; assay: Cytotoxicity against human CEM-DNR bulk cells after 72 hrs by MTT assay; summary of the method: as §1
[11] = system: K562; assay: Cytotoxicity against human K562-Tax cells after 72 hrs by MTT assay; conditions: K562, 72 h; summary of the method: as §1

Row | SMILES | IC50 [1] [µM] | IC50 [2] [µM] | IC50 [3] [µM] | IC50 [4] [µM] | IC50 [5] [µM] | IC50 [6] [µM] | IC50 [7] [µM] | IC50 [8] [µM] | IC50 [9] [µM] | IC50 [10] [µM] | IC50 [11] [µM]
1 | Clc1ccc(NN=C(c2nc3ccccc3[nH]2)c2nc3ccccc3[nH]2)cc1 | 201 | 2.8 | 42.5 | 140 | 200 | 16.8 | 250 | 114 | 250 | 112 | 159
2 | c1ccc(NN=C(c2nc3ccccc3[nH]2)c2nc3ccccc3[nH]2)cc1 | 162 | 3.8 | 13 | 83.2 | 114 | 17.6 | 160 | 81.9 | 248 | 27.9 | 144
3 | O=c1n(-c2ccccc2)nc(-c2nc3ccccc3[nH]2)c2nc3ccccc3n12 | 38.1 | 11.5 | 12.2 | 74.8 | 23.5 | 8.6 | 12 | 8 | 13.6 | 45.6 | 42.7
4 | COc1ccc(NN=C(c2nc3ccccc3[nH]2)c2nc3ccccc3[nH]2)cc1 | 35.7 | 0.5 | 10.9 | 215 | 116 | 66.5 | 250 | 114 | 250 | 96.7 | 235
5 | O=[N+]([O-])c1ccc(NN=C(c2nc3ccccc3[nH]2)c2nc3ccccc3[nH]2)cc1 | 11.7 | 0.7 | 58.4 | 94.8 | 190 | 4.7 | 250 | 17.7 | 218 | 140 | 101
6 | Cc1ccc(-n2nc(-c3nc4ccccc4[nH]3)c3nc4ccccc4n3c2=O)cc1 | 7.8 | 14.7 | 18.5 | 34.1 | 18.3 | 7.6 | 17.9 | 15.2 | 40.8 | 61.2 | 20.9
7 | O=c1n(-c2ccc(Cl)cc2)nc(-c2nc3ccccc3[nH]2)c2nc3ccccc3n12 | 73.9 | 1.2 | 83.6 | 140 | 134 | 2.3 | 247 | 88.6 | 242 | 51.2 | 167
8 | CCOC(=O)n1c(-c2nn(-c3ccc(C)cc3)c(=O)n3c2nc2ccccc23)nc2ccccc21 | 46.3 | 71 | 25.5 | 134 | 140 | 44.4 | 147 | 96.2 | 165 | 29.6 | 53.7
9 | CCOC(=O)n1c(-c2nn(-c3ccc(OC)cc3)c(=O)n3c2nc2ccccc23)nc2ccccc21 | 42.8 | 44.4 | 31.8 | 51.6 | 14 | 46.3 | 54.3 | 38.7 | 145 | 111 | 7.8
10 | CCOC(=O)n1c(-c2nn(-c3ccc([N+](=O)[O-])cc3)c(=O)n3c2nc2ccccc23)nc2ccccc21 | 70.7 | 4.4 | 155 | 144 | 166 | 5.4 | 6.2 | 21.9 | 125 | 224 | 196
11 | Cc1ccc(NN=C(c2nc3ccccc3[nH]2)c2nc3ccccc3[nH]2)cc1 | 195 | 0.6 | 26.5 | 95.8 | 160 | 10.5 | 250 | 95.9 | 250 | 87.6 | 239
12 | CCOC(=O)n1c(-c2nn(-c3ccccc3)c(=O)n3c2nc2ccccc23)nc2ccccc21 | 11.4 | 18 | 58.6 | 35.1 | 69.4 | 10.8 | 17.7 | 15.2 | 37.5 | 18.4 | 42.2
13 | COc1ccc(-n2nc(-c3nc4ccccc4[nH]3)c3nc4ccccc4n3c2=O)cc1 | 6.9 | 8.7 | 3.5 | 10.7 | 8.7 | 3.6 | 10 | 6 | 24.6 | 35.4 | 7.5
14 | CCOC(=O)n1c(-c2nn(-c3ccc(Cl)cc3)c(=O)n3c2nc2ccccc23)nc2ccccc21 | 7.7 | 4 | 31.8 | 21.3 | 14.1 | 6.4 | 12.4 | 29.7 | 150 | 111 | 7.9
15 | O=c1n(-c2ccc([N+](=O)[O-])cc2)nc(-c2nc3ccccc3[nH]2)c2nc3ccccc3n12 | 250 | 2.2 | 103 | 250 | 210 | 250 | 250 | 248 | 250 | 190 | 250
